In ChEMBL document CHEMBL5107939, “Optimization of brain-penetrant picolinamide derived leucine-rich repeat kinase 2 (LRRK2) inhibitors” (RSC Med Chem, 2021):

Legend:
[1] = target: T1, Leucine-rich repeat serine/threonine-protein kinase 2 (Homo sapiens, UniProt Q5S007, G2019S); test: Inhibition of human LRRK2 G2019S mutant expressed in human SH-SY5Y cells assessed as inhibition of tetracycline induced LRRK2 phosphorylation at Ser935 residue incubated for 90 mins by MSD assay; assay type: cell-based
T1 sequence (Q5S007 whole entry G2019S): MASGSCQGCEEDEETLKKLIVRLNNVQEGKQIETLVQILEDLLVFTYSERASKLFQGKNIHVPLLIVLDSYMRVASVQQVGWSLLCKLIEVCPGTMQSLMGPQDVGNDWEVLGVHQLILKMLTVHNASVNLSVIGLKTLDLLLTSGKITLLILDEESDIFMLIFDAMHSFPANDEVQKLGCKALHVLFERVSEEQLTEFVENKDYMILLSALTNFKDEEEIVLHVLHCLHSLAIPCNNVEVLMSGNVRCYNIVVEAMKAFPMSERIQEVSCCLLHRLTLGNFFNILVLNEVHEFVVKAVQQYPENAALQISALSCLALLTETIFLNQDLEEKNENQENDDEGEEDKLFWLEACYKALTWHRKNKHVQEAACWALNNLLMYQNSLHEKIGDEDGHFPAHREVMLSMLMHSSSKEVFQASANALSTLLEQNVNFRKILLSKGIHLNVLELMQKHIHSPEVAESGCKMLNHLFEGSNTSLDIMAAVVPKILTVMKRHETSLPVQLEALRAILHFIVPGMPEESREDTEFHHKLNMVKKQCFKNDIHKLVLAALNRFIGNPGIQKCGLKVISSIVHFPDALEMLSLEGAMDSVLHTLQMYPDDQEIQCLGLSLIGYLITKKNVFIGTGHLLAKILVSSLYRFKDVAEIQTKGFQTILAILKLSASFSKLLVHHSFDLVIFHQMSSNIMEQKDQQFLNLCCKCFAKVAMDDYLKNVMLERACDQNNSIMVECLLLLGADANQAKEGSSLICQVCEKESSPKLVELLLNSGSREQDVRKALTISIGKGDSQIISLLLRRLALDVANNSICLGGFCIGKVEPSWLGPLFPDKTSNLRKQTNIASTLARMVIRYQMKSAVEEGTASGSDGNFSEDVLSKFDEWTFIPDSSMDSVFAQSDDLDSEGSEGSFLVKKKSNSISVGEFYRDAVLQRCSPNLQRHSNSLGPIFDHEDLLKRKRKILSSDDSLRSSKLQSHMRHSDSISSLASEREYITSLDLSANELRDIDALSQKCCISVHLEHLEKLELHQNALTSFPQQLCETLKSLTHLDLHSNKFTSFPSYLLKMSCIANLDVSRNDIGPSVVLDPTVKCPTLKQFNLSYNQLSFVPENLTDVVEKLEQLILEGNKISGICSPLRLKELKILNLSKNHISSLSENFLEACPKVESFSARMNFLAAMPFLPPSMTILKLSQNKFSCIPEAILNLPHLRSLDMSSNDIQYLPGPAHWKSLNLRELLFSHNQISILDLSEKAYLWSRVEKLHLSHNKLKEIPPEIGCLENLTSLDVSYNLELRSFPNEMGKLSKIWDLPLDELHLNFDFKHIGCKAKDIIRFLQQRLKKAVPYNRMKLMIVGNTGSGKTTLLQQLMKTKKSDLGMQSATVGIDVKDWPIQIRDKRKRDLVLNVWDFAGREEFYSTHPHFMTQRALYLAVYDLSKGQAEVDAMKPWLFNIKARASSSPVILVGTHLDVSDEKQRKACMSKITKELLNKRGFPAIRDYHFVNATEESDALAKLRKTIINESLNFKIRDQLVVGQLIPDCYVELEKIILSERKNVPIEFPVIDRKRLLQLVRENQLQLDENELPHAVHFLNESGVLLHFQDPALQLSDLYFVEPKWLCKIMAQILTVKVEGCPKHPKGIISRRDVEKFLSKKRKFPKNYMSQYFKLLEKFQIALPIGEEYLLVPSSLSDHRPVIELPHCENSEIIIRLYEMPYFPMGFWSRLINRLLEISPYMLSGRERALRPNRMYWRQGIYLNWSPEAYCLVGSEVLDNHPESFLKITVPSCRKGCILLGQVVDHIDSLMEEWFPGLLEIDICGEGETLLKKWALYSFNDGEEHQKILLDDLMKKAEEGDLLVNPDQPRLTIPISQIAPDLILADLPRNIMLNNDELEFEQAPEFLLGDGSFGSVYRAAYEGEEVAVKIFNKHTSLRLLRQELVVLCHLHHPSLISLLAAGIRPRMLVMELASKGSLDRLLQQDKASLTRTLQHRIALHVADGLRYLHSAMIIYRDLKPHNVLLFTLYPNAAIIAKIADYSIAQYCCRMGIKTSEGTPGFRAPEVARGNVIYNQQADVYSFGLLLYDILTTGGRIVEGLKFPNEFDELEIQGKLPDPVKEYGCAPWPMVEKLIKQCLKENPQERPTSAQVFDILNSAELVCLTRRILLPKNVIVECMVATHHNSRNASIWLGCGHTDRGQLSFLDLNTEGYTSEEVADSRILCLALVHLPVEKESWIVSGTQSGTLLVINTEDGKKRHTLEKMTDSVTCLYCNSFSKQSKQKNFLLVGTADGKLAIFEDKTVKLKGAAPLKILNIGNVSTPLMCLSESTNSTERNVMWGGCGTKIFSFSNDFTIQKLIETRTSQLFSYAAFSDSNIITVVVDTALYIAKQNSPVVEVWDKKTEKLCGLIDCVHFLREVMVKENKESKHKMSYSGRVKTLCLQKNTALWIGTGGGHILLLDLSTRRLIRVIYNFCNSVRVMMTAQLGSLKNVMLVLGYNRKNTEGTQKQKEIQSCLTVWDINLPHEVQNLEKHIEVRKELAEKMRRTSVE
Outline: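 SH-SY5Y neuroblastoma cells carrying LRRK2 G2019S, grown in DMEM/F-12 with GlutaMax, 10% Tet-free FBS, nonessential amino acids and pen-strep at 37 °C, 5% CO2. Expression induced with Tet (2 µg/ml) 48-72 h before treatment. Compound exposure 90 min. Lysates captured on anti-LRRK2-coated MSD plates, probed for pSer935 or total LRRK2 with Sulfo-Tag read-out. IC50 from standard 4P fit of % inhibition.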

[2] = target: T1, Leucine-rich repeat serine/threonine-protein kinase 2; test: Inhibition of recombinant human GST20 tagged truncated LRRK2 G2019S mutant assessed as substrate phosphorylation preincubated for 15 mins followed by substrate addition and measured after 90 mins using fluorescein-labeled LRRK2tide as substrate in presence of ATP by TR-FRET based Lanthascreen kinase activity assay
Outline: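 Enzyme 1.25 nM in 50 mM Tris pH 8.5, 10 mM MgCl2, 0.01% Brij-35, 1 mM EGTA, 2 mM DTT, 0.05 mM orthovanadate. Compound (top 9.99 µM in DMSO, ten-point serial dilution) preincubated 15 min at RT. […] Stopped with EDTA plus 2 nM Tb anti-pERM, 1 h RT. 520/495 nm ratio read. IC50 from 4-parameter logistic fit, mean of several runs.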

[3] = species on record: Homo sapiens; test: Selectivity ratio, ratio of IC50 for inhibition of CLK2 (unknown origin) to IC50 for inhibition of recombinant human GST20 tagged truncated LRRK2 G2019S mutant
[4] = target: Dual specificity protein kinase CLK2 (Homo sapiens, UniProt P49760); test: Inhibition of CLK2 (unknown origin) assessed as substrate phosphorylation using coumarin and fluorescein-labeled peptide as substrate incubated for 1 hr by Z'-LYTE kinase assay
Dual specificity protein kinase CLK2, sequence (P49760 whole entry): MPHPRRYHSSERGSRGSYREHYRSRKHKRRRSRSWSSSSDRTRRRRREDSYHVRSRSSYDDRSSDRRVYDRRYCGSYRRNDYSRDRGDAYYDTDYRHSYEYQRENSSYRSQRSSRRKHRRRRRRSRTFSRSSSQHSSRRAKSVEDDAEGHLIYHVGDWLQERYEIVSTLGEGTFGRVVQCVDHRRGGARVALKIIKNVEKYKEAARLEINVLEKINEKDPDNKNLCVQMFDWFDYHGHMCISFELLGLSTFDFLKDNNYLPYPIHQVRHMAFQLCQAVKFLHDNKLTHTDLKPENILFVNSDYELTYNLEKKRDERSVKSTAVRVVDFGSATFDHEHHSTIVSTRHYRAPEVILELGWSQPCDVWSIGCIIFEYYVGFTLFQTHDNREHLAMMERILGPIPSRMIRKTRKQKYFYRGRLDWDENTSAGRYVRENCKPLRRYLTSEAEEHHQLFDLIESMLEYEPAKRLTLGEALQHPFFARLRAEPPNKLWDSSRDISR
Outline: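 CLK2 Z'-LYTE coupled-enzyme kit format, 10-point titration from DMSO; enzyme, substrate and compound reacted 1 h at ambient temperature; after development solution, read at excitation 400 nm; activity from coumarin 445 nm/fluorescein 520 nm emission ratio.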

[5] = Plasma clearance in po dosed CD rat measured after 120 mins by LC-MS/MS analysis; assay type: ADME, organism-based
[6] = MRT in po dosed CD rat measured after 120 mins by LC-MS/MS analysis; assay type: ADME, organism-based; conditions: in vivo
[7] = Intrinsic clearance in po dosed CD rat measured after 120 mins by LC-MS/MS analysis; assay type: ADME, organism-based; conditions: in vivo, 2 h
[8] = Mutagenicity in Salmonella typhimurium TA100 at 30 to 5000 ug in presence of S9 metabolic activation system for 48 hrs by ames test; assay type: toxicity, Salmonella enterica subsp. enterica serovar Typhimurium; conditions: dose 30-5000 µg
Outline: (§1)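 Plate incorporation Ames test with S9 from phenobarbital/beta-naphthoflavone-induced male Wistar Han rat liver; 30, 100, 300, 1000, 3000, 5000 µg/plate; triplicate minimal glucose agar plates with trace histidine; 48 h at 37 °C; positive if 2-fold revertant increase over vehicle with dose relation.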

[9] = Mutagenicity in Salmonella typhimurium TA1535 at 30 to 5000 ug in presence of S9 metabolic activation system for 48 hrs by ames test; assay type: toxicity, Salmonella enterica subsp. enterica serovar Typhimurium; conditions: in vitro, dose 30-5000 µg; outline: as §1
[10] = Mutagenicity in Salmonella typhimurium TA98 at 30 to 5000 ug in presence of S9 metabolic activation system for 48 hrs by ames test; assay type: toxicity, Salmonella enterica subsp. enterica serovar Typhimurium; conditions: dose 30-5000 µg; outline: as §1
[11] = In vivo inhibition of LRRK2 in CD rat assessed as reduction in serine 935 phosphorylated LRRK2 in striatum at 10 mg/kg, po and measured after 2 hrs by MSD immunoassay; assay type: functional
Outline: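 Male CD rats (125-150 g) dosed orally with compound suspended in 10% Tween 80 (5 mL/kg) or vehicle, euthanized by CO2 2 h later; striatum dissected, frozen on dry ice; pSer935 LRRK2 measured by MSD immunoassay as pSer935/total LRRK2 ratio, mean ± S.E.M.; one-way ANOVA with Dunnett's post hoc test.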

[12] = Intrinsic clearance in po dosed Beagle dog and measured upto 24 hrs by LC-MS/MS analysis; assay type: ADME, organism-based, Canis lupus familiaris; conditions: in vivo
[13] = tested on: P-gp (rat Mdr1a); test: Substrate activity at P-gp (unknown origin) expressed in LLC-PK1 cells transfected with rat Mdr1a assessed as efflux ratio of apparent permeability across basolateral to apical side to apparent permeability across apical to basolateral side at 1 uM incubated for 3 hrs by LC-MSMS analysis; assay type: ADME, cell-based, Sus scrofa; conditions: pig
[14] = tested on: P-gp (rat Mdr1a); test: Substrate activity at P-gp (unknown origin) expressed in LLC-PK1 cells transfected with rat Mdr1a assessed as apparent permeability at 1 uM incubated for 3 hrs by LC-MSMS analysis; assay type: ADME, cell-based, Sus scrofa; conditions: pig
[15] = MRT in po dosed Beagle dog and measured upto 24 hrs by LC-MS/MS analysis; assay type: ADME, organism-based, Canis lupus familiaris; conditions: in vivo
[16] = Plasma clearance in po dosed Beagle dog and measured upto 24 hrs by LC-MS/MS analysis; assay type: ADME, organism-based, Canis lupus familiaris
[17] = Brain to plasma permeability coefficient, Kp in CD rat plasma assessed as unbound fraction at 3 to 100 mg/kg, po and measured after 2 hrs by LC/MS/MS analysis; assay type: ADME, organism-based; conditions: in vivo, dose 3-100 mg/kg
[18] = target: Sodium channel protein type 5 subunit alpha (Homo sapiens, UniProt Q14524); test: Inhibition of human NaV1.5 expressed in HEK293 by PatchXpress automated patch clamp assay; assay type: cell-based
Sodium channel protein type 5 subunit alpha, sequence (Q14524 whole entry): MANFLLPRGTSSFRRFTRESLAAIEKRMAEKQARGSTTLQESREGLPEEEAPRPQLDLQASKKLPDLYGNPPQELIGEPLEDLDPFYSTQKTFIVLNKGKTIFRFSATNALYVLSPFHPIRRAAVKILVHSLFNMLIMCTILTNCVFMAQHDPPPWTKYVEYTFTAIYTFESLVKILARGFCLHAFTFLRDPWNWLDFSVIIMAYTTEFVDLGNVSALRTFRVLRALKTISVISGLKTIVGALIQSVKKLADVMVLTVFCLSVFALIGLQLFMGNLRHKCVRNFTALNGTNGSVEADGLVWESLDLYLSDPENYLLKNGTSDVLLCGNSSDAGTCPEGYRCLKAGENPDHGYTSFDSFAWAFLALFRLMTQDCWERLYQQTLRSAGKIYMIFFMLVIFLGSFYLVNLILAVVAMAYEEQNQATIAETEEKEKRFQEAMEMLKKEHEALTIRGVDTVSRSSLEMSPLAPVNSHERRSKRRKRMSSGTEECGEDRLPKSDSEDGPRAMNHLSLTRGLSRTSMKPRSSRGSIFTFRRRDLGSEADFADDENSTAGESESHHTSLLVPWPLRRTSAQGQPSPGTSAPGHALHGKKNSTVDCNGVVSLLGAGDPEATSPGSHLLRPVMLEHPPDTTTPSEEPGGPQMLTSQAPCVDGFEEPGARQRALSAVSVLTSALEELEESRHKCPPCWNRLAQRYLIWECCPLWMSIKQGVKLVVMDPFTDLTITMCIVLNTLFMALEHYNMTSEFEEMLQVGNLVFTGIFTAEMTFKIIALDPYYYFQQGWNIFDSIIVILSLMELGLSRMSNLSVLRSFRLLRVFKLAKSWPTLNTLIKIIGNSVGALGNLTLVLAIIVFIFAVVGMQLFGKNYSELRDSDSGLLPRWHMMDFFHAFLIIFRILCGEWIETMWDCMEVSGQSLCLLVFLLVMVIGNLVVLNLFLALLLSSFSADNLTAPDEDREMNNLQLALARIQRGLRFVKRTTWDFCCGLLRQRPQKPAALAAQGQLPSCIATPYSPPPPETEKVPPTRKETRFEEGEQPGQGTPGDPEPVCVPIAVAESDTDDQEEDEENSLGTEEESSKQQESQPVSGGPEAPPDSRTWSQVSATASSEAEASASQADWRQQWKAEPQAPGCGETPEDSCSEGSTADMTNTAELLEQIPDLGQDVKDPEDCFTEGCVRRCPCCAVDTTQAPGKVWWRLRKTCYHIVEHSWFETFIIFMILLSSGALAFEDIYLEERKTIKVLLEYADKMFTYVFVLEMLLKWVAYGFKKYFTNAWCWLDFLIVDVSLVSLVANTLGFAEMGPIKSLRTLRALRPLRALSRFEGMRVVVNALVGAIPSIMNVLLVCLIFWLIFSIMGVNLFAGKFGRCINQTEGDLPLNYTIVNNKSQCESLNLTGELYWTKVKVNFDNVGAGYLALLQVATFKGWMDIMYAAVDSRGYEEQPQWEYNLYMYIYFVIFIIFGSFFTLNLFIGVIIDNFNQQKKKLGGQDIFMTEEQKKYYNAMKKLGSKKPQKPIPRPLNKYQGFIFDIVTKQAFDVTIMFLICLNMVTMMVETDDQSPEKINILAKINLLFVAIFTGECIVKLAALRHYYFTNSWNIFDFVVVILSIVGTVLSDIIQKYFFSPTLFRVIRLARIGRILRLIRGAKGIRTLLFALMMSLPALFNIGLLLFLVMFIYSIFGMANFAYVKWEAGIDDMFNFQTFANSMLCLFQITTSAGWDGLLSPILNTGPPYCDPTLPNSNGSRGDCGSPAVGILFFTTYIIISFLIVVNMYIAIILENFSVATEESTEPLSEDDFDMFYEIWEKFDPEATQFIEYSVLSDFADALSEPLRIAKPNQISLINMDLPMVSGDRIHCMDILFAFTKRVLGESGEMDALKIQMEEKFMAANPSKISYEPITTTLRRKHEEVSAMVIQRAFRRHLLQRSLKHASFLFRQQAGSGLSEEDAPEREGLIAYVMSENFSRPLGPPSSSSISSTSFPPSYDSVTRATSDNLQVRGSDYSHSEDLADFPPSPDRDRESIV

SMILES: C[C@@H]1CN(c2cc(NC(=O)c3cccc(-c4cnn(C)c4)n3)c(C(F)(F)F)cn2)C[C@H](C)O1
- IC50 [1]: 0.0015 µM
- IC50 [2]: 0.004 µM
- Ratio IC50 [3]: 5
- IC50 [4]: 0.021 µM

SMILES: Cn1cc(-c2nccc(C(=O)Nc3cnn(C4CCC4)c3)n2)cn1
- IC50 [1]: 0.953 µM
- Ratio IC50 [3]: 505
- IC50 [4]: 17.2 µM

SMILES: C[C@@H]1[C@@H](O)CN1c1cc(NC(=O)c2cccc(-c3cnn(C)c3)n2)c(C(F)(F)F)cn1
- IC50 [1]: 0.002 µM
- IC50 [2]: 0.002 µM
- IC50 [4]: 0.012 µM

SMILES: Cc1nc(NC(=O)c2cccc(-c3cnn(C)c3)n2)cc(N2CC[C@@H](C(C)(C)O)C2)n1
- IC50 [1]: 0.042 µM
- IC50 [2]: 0.004 µM
- IC50 [4]: 0.255 µM

SMILES: CC(C)(O)[C@@H]1CCN(c2cnc(C(F)(F)F)c(NC(=O)c3cccc(-c4cnn(C5CCC5)c4)n3)c2)C1
- CL/F [5]: 31.4 mL/min/kg
- IC50 [1]: 0.0013 µM
- IC50 [2]: 0.019 µM
- MRT [6]: 2.1 h
- Ratio IC50 [3]: 5
- IC50 [4]: 0.091 µM

SMILES: COC1CN(c2cc(NC(=O)c3cccc(-c4cnn(C)c4)n3)c(C(F)(F)F)cn2)C1
- IC50 [1]: 0.0028 µM
- IC50 [2]: 0.028 µM
- Ratio IC50 [3]: 2.4
- IC50 [4]: 0.067 µM

SMILES: Cn1cc(-c2cccc(C(=O)Nc3cc(N4CC5(C(C)(C)O)CC4C5)ncc3C(F)(F)F)n2)cn1
- IC50 [1]: 0.002 µM
- IC50 [2]: 0.009 µM
- IC50 [4]: 0.0096 µM

SMILES: CC(C)(O)[C@@H]1CCN(c2cnc(C(F)(F)F)c(NC(=O)c3cccc(-c4cnn(CC5CC5)c4)n3)c2)C1
- CL/F [5]: 38 mL/min/kg
- IC50 [1]: 0.0004 µM
- IC50 [2]: 0.0086 µM
- MRT [6]: 2.9 h
- Ratio IC50 [3]: 3
- IC50 [4]: 0.023 µM
- CL [7]: 78464 mL/min/kg

SMILES: Cc1nc(N)cc(N2CC[C@@H](C(C)(C)O)C2)n1
- Activity [8]: Non-Toxic
- Activity [9]: Non-Toxic
- Activity [10]: Non-Toxic

SMILES: CCn1cc(-c2cccc(C(=O)Nc3cc(N4CC[C@@H](C(C)(C)O)C4)cnc3C(F)(F)F)n2)cn1
- IC50 [1]: 0.007 µM
- IC50 [2]: 0.04 µM
- IC50 [4]: 0.03 µM

SMILES: C[C@@H]1[C@H](O)CCN1c1cc(NC(=O)c2cccc(-c3cnn(C)c3)n2)c(C(F)(F)F)cn1
- IC50 [1]: 0.003 µM
- IC50 [2]: 0.005 µM
- IC50 [4]: 0.086 µM

SMILES: CC(C)(O)[C@@H]1CCN(c2cc(N)c(C(F)(F)F)cn2)C1
- Activity [8]: Toxic
- Activity [9]: Toxic
- Activity [10]: Toxic

SMILES: Cc1cnc(N2C[C@@H](C)O[C@@H](C)C2)cc1NC(=O)c1cccc(-c2cnn(C)c2)n1
- IC50 [1]: 0.024 µM
- IC50 [2]: 0.009 µM
- Ratio IC50 [3]: 14
- IC50 [4]: 0.124 µM

SMILES: Cn1cc(-c2cccc(C(=O)Nc3cnn(C4CCC4)c3)n2)cn1
- IC50 [1]: 0.905 µM
- IC50 [2]: 0.053 µM
- Ratio IC50 [3]: 112
- IC50 [4]: 5.96 µM

SMILES: CC(C)(O)[C@@H]1CCN(c2cnc(C(F)(F)F)c(NC(=O)c3cccc(-c4cnn(CC5(C(F)(F)F)CC5)c4)n3)c2)C1
- CL/F [5]: 87 mL/min/kg
- IC50 [1]: 0.0003 µM
- IC50 [2]: 0.008 µM
- MRT [6]: 1.2 h
- Ratio IC50 [3]: 59
- IC50 [4]: 0.47 µM

SMILES: Cn1cc(-c2cccc(C(=O)Nc3cnn(C4CCC4)c3)c2F)cn1
- IC50 [1]: 1.65 µM
- IC50 [2]: 0.07 µM
- Ratio IC50 [3]: 10
- IC50 [4]: 0.716 µM

SMILES: C[C@@H]1CN(c2cc(-c3n[nH]c4ccc(OC5(C)CC5)cc34)ncn2)C[C@H](C)O1 [MLi-2]
- inhibition in vivo at 10 mg/kg [11]: 72%

SMILES: Cn1cc(-c2cccc(C(=O)Nc3cc(N4CC[C@@H](C(C)(C)O)C4)cnc3C(F)(F)F)n2)cn1
- CL [12]: 1029 mL/min/kg
- CL/F [5]: 6.7 mL/min/kg
- efflux ratio at 3 h, 1 µM [13]: 0.94
- IC50 [1]: 0.021 µM
- IC50 [2]: 0.017 µM
- Papp at 3 h, 1 µM [14]: 29 ×10⁻⁶ cm/s
- MRT [6]: 4.9 h
- Ratio IC50 [3]: 4
- MRT [15]: 9.4 h
- CL/F [16]: 4.8 mL/min/kg
- Kp [17]: 0.4
- IC50 [4]: 0.062 µM
- CL [7]: 271 mL/min/kg

SMILES: C[C@H]1CN(c2cc(NC(=O)c3cccc(-c4cnn(C)c4)n3)c(C(F)(F)F)cn2)CCN1C1COC1
- CL/F [5]: 2.7 mL/min/kg
- IC50 [2]: 0.0015 µM
- MRT [6]: 2.2 h
- Ratio IC50 [3]: 5
- IC50 [4]: 0.008 µM
- CL [7]: 4081 mL/min/kg

SMILES: Cn1cc(-c2cccc(C(=O)Nc3cc(N4CC(O)C4)ncc3C(F)(F)F)n2)cn1
- IC50 [1]: 0.0075 µM
- IC50 [2]: 0.0048 µM
- Ratio IC50 [3]: 13
- IC50 [4]: 0.064 µM

SMILES: CC(C)(O)[C@@H]1CCN(c2cnc(C(F)(F)F)c(NC(=O)c3cccc(-c4cnn(CC(F)(F)F)c4)n3)c2)C1
- IC50 [18]: 30 µM
- CL/F [5]: 42 mL/min/kg
- IC50 [1]: 0.0007 µM
- IC50 [2]: 0.01 µM
- MRT [6]: 1.7 h
- Ratio IC50 [3]: 42
- IC50 [4]: 0.442 µM
- CL [7]: 2780 mL/min/kg

SMILES: Cn1cc(-c2nc(C(=O)Nc3cnn(C4CCC4)c3)cs2)cn1
- IC50 [1]: 0.271 µM
- Ratio IC50 [3]: 8.5
- IC50 [4]: 0.119 µM

SMILES: CC(C)(O)[C@@H]1CCN(c2cnc(C(F)(F)F)c(N)c2)C1
- Activity [8]: Non-Toxic
- Activity [9]: Non-Toxic
- Activity [10]: Non-Toxic
